Source: ChEMBL document CHEMBL2086368, “Sulfonilamidothiopyrimidone and thiopyrimidone derivatives as selective COX-2 inhibitors: synthesis, biological evaluation, and docking studies” (Eur J Med Chem, 2012)
Calls of active or inactive are those of the source. The calls are words filed in the database; no cut-off is given here.

Key:
PBL [1] = assay: Cytotoxicity against IL2-stimulated human PBL assessed as cell death at 10 uM after 24 hrs by MTT assay; format: cell-based
How it was run: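 IL-2-treated human PBLs given 1, 10 or 50 (micromolar) test agent for 24 h. Viability read by MTT (0.15 mg/ml, 4 h, 37 °C) reduction to formazan, absorbance at 570 nm with 655 nm reference. DMSO served as cell-death control.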

[2] = biological target: T1, Prostaglandin G/H synthase 2 (Homo sapiens) (UniProt P35354); assay: Increase of COX2-mediated PGE2 production in PMA-Ion-stimulated human PBL at 10 uM after 24 hrs by ELISA
T1 sequence (whole entry): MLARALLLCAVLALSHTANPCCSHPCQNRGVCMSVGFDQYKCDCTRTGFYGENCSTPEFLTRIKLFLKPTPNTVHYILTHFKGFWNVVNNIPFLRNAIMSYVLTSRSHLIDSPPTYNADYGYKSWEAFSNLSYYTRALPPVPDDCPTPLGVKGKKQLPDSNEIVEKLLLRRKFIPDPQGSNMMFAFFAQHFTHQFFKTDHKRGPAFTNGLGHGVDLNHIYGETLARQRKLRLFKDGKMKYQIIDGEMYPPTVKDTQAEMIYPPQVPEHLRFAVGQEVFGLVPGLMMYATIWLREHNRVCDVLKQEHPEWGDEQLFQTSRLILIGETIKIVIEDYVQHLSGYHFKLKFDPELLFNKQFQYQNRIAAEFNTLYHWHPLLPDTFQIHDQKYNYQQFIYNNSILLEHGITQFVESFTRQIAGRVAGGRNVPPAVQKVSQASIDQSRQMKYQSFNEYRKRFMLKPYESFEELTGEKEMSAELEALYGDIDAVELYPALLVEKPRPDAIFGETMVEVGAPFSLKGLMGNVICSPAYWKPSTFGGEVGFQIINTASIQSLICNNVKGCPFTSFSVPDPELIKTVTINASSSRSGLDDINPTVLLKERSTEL

[3] = biological target: T1, Prostaglandin G/H synthase 2 (Homo sapiens); assay: Inhibition of COX2-mediated PGE2 production in PMA-Ion-stimulated human PBL at 10 uM after 24 hrs by ELISA
PBL [4] = assay: Inhibition of COX2 expression in PMA-Ion-stimulated human PBL at 10 uM after 20 hrs by Western blot analysis; format: functional, cell-based
How it was run: (§1)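 PBLs treated with PMA 15 ng/ml plus ionomycin, alone or with inhibitor, for 20 h at 37 °C; NS398 as inhibition control. Lysates quantified by BCA, resolved on 10% SDS-PAGE, semidry-blotted to PVDF, probed with rabbit anti-human COX-2 (1:500) and anti-α-tubulin loading control, ECL detection.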

PBL [5] = assay: Antiproliferative activity against human PBL assessed as incorporation of BrdU at 10 uM after 2 to 24 hrs; format: cell-based
How it was run: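 Human PBLs in RPMI 1640 with 10% heat-inactivated FCS, 1% penicillin/streptomycin, 2 mM L-glutamine, stimulated with PHA and 60 U/ml IL-2; exposed to test agent for 24 h at 37 °C, 5% CO2. DNA synthesis read by immunochemical detection of incorporated BrdU after partial DNA denaturation.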

[6] = biological target: Prostaglandin G/H synthase 2 (Ovis aries) (UniProt P79208); settings: at 5 nM
[7] = biological target: T1, Prostaglandin G/H synthase 2 (Homo sapiens); assay: Increase of COX2-mediated PGE2 production in PMA-Ion-stimulated human PBL at 10 uM after 24 hrs by ELISA relative to control
PBL [8] = assay: Inhibition of COX2 expression in PMA-Ion-stimulated human PBL at 5 uM after 20 hrs by Western blot analysis; format: functional, cell-based; how it was run: as §1

Chain of Prostaglandin G/H synthase 2 (Ovis aries) (P79208 whole entry, looked up): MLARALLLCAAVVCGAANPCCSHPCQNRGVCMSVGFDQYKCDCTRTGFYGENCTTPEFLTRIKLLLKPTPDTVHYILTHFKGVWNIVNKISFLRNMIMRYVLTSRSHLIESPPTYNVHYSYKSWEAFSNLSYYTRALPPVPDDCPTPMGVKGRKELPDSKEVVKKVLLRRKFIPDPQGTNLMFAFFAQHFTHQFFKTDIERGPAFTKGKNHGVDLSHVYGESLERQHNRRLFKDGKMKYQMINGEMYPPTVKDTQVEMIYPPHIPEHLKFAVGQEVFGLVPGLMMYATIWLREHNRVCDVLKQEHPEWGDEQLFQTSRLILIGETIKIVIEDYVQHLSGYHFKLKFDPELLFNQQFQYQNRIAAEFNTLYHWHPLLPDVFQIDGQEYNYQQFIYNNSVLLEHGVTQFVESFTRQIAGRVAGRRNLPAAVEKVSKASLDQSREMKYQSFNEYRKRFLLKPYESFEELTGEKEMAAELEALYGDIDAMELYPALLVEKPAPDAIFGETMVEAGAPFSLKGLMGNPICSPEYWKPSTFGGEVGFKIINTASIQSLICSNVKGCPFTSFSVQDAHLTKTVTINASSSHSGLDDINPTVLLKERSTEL

inhibition [3] | SMILES | Activity (PBL [1]) | further results
 | Cc1sc2nc(SC3CCCCC3)n(NS(C)(=O)=O)c(=O)c2c1C | Non-toxic | Activity [2]: Active
 | Nn1c(SC(C(=O)O)c2ccccc2)nc2c([nH]c3ccccc32)c1=O (configuration not stated) | Non-toxic | 
 | CCc1nn2c(=O)c3cc(-c4ccccc4)sc3nc2s1 | Non-toxic | 
inactive | O=c1c2sc3ccccc3c2nc2n1N=C(c1ccccc1)CS2 | Non-toxic | 
 | CS(=O)(=O)Nn1c(Sc2ccc([N+](=O)[O-])cc2[N+](=O)[O-])nc2sc3c(c2c1=O)CCCC3 | Non-toxic | 
 | CS(=O)(=O)Nn1c(Sc2ccccc2C(=O)O)nc2ccsc2c1=O | Non-toxic | Activity [2]: Active
 | O=C1Nn2c(nc3c(sc4ccccc43)c2=O)SC1c1ccccc1 (configuration not stated) | Non-toxic | Activity [2]: Active
> 50% | CS(=O)(=O)Nn1c(Sc2ccc(F)cc2F)nc2sc(-c3ccccc3)cc2c1=O | Non-toxic | inhibition (PBL [4]): Active; Activity (PBL [5]): Non-toxic; inhibition [6]: 50%
inactive | COc1ccc(C2=Nn3c(nc4sc(-c5ccccc5)cc4c3=O)SC2)cc1 | Non-toxic | 
20% | CS(=O)(=O)Nn1c(Sc2ccc([N+](=O)[O-])cc2)nc2sc(-c3ccccc3)cc2c1=O | Non-toxic | inhibition (PBL [4]): Active; Activity (PBL [5]): Non-toxic; inhibition [6]: 50%
 | CS(=O)(=O)Nn1c(SC2CCCCC2)nc2sc(-c3ccccc3)cc2c1=O | Non-toxic | fold change (FC) [7]: 2.9
 | CS(=O)(=O)Nc1ccc([N+](=O)[O-])cc1OC1CCCCC1 |  | inhibition (PBL [8]): Active
 | CC(Sc1nc2c(sc3ccccc32)c(=O)n1N)C(=O)O (configuration not stated) | Non-toxic | 
20% | CS(=O)(=O)Nn1c(Sc2ccccc2C(=O)O)nc2sc(-c3ccccc3)cc2c1=O | Non-toxic | inhibition (PBL [4]): Active; Activity (PBL [5]): Non-toxic; inhibition [6]: 50%
20% | CS(=O)(=O)Nn1c(Sc2ccccc2[N+](=O)[O-])nc2sc(-c3ccccc3)cc2c1=O | Non-toxic | inhibition (PBL [4]): Active; Activity (PBL [5]): Non-toxic; inhibition [6]: 50%
